Experimental data taken from ChEMBL document CHEMBL4354825, “Design and Synthesis of Basic Selective Estrogen Receptor Degraders for Endocrine Therapy Resistant Breast Cancer” (J Med Chem, 2019).
Activity calls are given as the source filed them. The calls are words filed in the database; no cut-off is given here.

Key:
[1] = molecular target: T1, Estrogen receptor (Homo sapiens) (UniProt P03372); assay: Induction of degradation of ERalpha in human MCF7:WS8 cells at 100 nM in presence of MG-132 incubated for 24 hrs by Western blot analysis; format: cell-based
T1 sequence (whole entry): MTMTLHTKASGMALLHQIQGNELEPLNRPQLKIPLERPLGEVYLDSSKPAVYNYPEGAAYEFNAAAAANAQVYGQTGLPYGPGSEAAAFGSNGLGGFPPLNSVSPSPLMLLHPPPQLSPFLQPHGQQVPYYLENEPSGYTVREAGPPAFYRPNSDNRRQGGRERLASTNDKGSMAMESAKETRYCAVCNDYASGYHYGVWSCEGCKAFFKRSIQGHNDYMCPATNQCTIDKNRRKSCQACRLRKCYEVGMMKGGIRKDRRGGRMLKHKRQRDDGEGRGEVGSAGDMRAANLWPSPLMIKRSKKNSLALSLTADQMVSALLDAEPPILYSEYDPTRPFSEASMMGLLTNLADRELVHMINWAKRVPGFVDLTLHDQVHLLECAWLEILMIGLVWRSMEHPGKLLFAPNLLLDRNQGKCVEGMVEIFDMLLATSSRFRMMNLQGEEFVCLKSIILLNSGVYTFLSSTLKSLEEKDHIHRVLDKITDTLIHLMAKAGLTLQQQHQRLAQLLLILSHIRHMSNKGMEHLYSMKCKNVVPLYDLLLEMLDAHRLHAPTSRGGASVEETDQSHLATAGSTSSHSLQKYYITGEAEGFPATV

Mus musculus [2] = assay: In vivo degradation of ERalpha in C57BL/6 mouse at 50 mg/kg, po measured after 7 hrs by Western blot analysis; format: functional, organism-based
How it was run: (§1)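 Female C57BL/6J mice aged 9–12 weeks were dosed at 50 mg/kg p.o. in PEG 400/10% HPCD (1:9 v/v). Regimens were a single dose with sacrifice at 5 h, or 3 daily doses with sacrifice 5 h (n = 5) or 7 h (n = 6) after the last dose. Ovaries and uterus were homogenized, 20 μg protein was run by SDS-PAGE, and the blot was probed for ERα and normalized to β-actin.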

Mus musculus [3] = assay: In vivo degradation of ERalpha in C57BL/6 mouse at 50 mg/kg, po administered for 3 days and measured on day 3 by Western blot analysis; format: functional, organism-based; how it was run: as §1
[4] = Antiproliferative activity against human MCF7:5C cells assessed as reduction in cell viability incubated for 7 days by Hoechst 33258 dye based assay relative to control; format: functional; conditions: 168 h
How it was run: (§2)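 Cells were seeded at 5000 per well; MCF7:WS8 had been estrogen-stripped for 2 days first. Compounds were serially diluted in DMSO, with 0.01% DMSO as vehicle. The medium was removed on day 5 (MCF7:WS8) or day 7 (MCF7:5C), and cells were lysed by freezing at −80 °C overnight. DNA was measured by Hoechst 33258 fluorescence. Maximum efficacy was normalized to vehicle (0%) and no cells (100%); at least three biological replicates.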

[5] = Antiproliferative activity against human MCF7:WS8 cells assessed as reduction in cell viability incubated for 5 days by Hoechst 33258 dye based assay; format: functional; conditions: MCF7:WS8, 120 h; how it was run: as §2
[6] = Antiproliferative activity against human MCF7:WS8 cells assessed as reduction in cell viability incubated for 5 days by Hoechst 33258 dye based assay relative to control; format: functional; conditions: MCF7:WS8, 120 h; how it was run: as §2
[7] = Plasma concentration in C57BL/6 mouse at 5 mg, sc measured after 0.5 hrs by LC/MS-MS analysis; format: ADME, organism-based
How it was run: (§3)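 PK screen in female C57BL/6 mice (N = 3 per time point) given 5 mg s.c. single dose; mice perfused, plasma and brain collected postmortem at 0.5 and 2 h; analyte quantified by LC-MS/MS in MRM mode against standard curves prepared in the matching matrix with a common internal standard; mean and s.d. reported.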

[8] = Plasma concentration in C57BL/6 mouse at 5 mg, sc measured after 2 hrs by LC/MS-MS analysis; format: ADME, organism-based; how it was run: as §3
[9] = Drug concentration in C57BL/6 mouse brain at 5 mg, sc measured after 0.5 hrs by LC/MS-MS analysis; format: ADME, organism-based; conditions: read-out: Drug uptake; how it was run: as §3
[10] = Drug concentration in C57BL/6 mouse brain at 5 mg, sc measured after 2 hrs by LC/MS-MS analysis; format: ADME, organism-based; conditions: read-out: Drug uptake; how it was run: as §3
Rattus norvegicus [11] = assay: Induction of uterotrophic activity in Sprague-Dawley rat assessed as increase in uterine weight at 2 mg/kg, sc administered for 3 days and measured after 24 hrs of last dosing by hematoxylin eosin staining based imaging analysis; format: functional, organism-based
How it was run: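 Female Sprague Dawley rats, 12 days old, were housed with foster dams (6 per dam) and acclimated for one week. From day 19 they received 3 daily doses of 2 mg/kg s.c. in peanut oil. Animals were killed 24 h after the last dose, and uteri were excised, trimmed of fat and mesentery, and weighed. Half of each uterus was fixed in 4% paraformaldehyde, paraffin embedded and stained with H&E.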

MCF7:TAM1 [12] = assay: Antitumor activity against human MCF7:TAM1 cells xenografted in athymic nude mouse assessed as tumor regression at 5 mg, sc measured after 4 weeks; format: functional, organism-based
How it was run: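 Ovariectomized athymic female nude mice, 4–6 weeks old, carrying MCF7:TAM1 tumours established in the mammary fat pad, with E2 supplied from 1.0 cm silastic capsules implanted s.c. Dosing was 5 mg/week s.c. in sesame oil. Tumour cross-sectional area was measured weekly with calipers as (length/2)×(width/2)×π, and mean area was plotted against time in weeks.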

Homo sapiens [13] = organism: Homo sapiens; assay: Cytotoxicity against human MCF7:WS8 3D spheroid cells assessed as reduction in tumor spheroid size at 10 nM incubated for 14 days
T47D [14] = assay: Cytotoxicity against human T47D 3D spheroid cells assessed as reduction in tumor cell viability at 10 nM incubated for 14 days by celltiter-glo 3D cell viability assay
Homo sapiens [15] = organism: Homo sapiens; assay: Cytotoxicity against human MCF7:WS8 3D spheroid cells assessed as reduction in tumor cell viability at 10 nM incubated for 14 days by celltiter-glo 3D cell viability assay
MCF7:TAM1 [16] = assay: Cytotoxicity against human MCF7:TAM1 3D spheroid cells assessed as reduction in tumor cell viability at 10 nM incubated for 14 days by celltiter-glo 3D cell viability assay
T47D [17] = assay: Cytotoxicity against human T47D 3D spheroid cells harboring Y537S mutant assessed as reduction in tumor cell viability at 10 nM incubated for 14 days by celltiter-glo 3D cell viability assay
T47D [18] = assay: Cytotoxicity against human T47D 3D spheroid cells harboring D538G mutant assessed as reduction in tumor cell viability at 10 nM incubated for 14 days by celltiter-glo 3D cell viability assay
Rattus norvegicus [19] = assay: Induction of uterotrophic activity in Sprague-Dawley rat assessed as increase in uterine weight at 10 mg/kg, po administered for 3 days and measured after 24 hrs of last dosing by hematoxylin eosin staining based imaging analysis; format: functional, organism-based
How it was run: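 Female Sprague-Dawley rats were dosed from day 19 of age once daily for 3 days: 10 mg/kg p.o. in 2% Tween 80/0.5% methylcellulose. EE2 (0.1 mg/kg p.o., peanut oil) was the positive control. Uteri were excised and weighed 24 h after the last dose; one half was fixed in 4% paraformaldehyde for H&E histology.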

With `Cc1cc(Cl)cc(C)c1C(=O)c1sc2cc(O)ccc2c1Oc1ccc(/C=C/C(=O)O)cc1` as the molecule, how does the Activity [1] read?
The Activity was “Active”.

What about the Activity (Mus musculus [2]) of the same molecule?
The Activity was “Active”.

What about the Activity (Mus musculus [3]) of the same molecule?
Its Activity is “Active”.

With `C[C@]12CC[C@@H]3c4ccc(O)cc4C[C@@H](CCCCCCCCC[S+]([O-])CCCC(F)(F)C(F)(F)F)[C@H]3[C@@H]1CC[C@@H]2O` (some centres undefined) [FULVESTRANT] as the molecule, how does the Emax [4] read?
Its Emax is 48%.

What about the IC50 [5] of the same molecule?
Its IC50 is 0.603 nM.

What about the Emax [6] of the same molecule?
The Emax was 66%.

What about the concentration at 0.5 h [7] of the same molecule?
The concentration at 0.5 h was 31.2 nM.

And the concentration at 2 h [8]?
The concentration at 2 h was 301 nM.

And the concentration at 0.5 h [9]?
The concentration at 0.5 h was 0.7 nM.

And the concentration at 2 h [10]?
The concentration at 2 h was 47.4 nM.

What about the Activity (Rattus norvegicus [11]) of the same molecule?
Its Activity is “inactive”.

What about the Activity (MCF7:TAM1 [12]) of the same molecule?
The Activity was “Active”.

And the Activity (Homo sapiens [13])?
The Activity was “Active”.

What about the Activity (T47D [14]) of the same molecule?
The Activity was “Active”.

And the Activity (Homo sapiens [15])?
Its Activity is “Active”.

What about the Activity (MCF7:TAM1 [16]) of the same molecule?
Its Activity is “Active”.

What about the Activity (T47D [17]) of the same molecule?
Its Activity is “Active”.

And the Activity (T47D [18])?
Its Activity is “Active”.

For `Cc1c(-c2ccc(O)cc2)n(Cc2ccc(OCCN3CCCCCC3)cc2)c2ccc(O)cc12`, which Activity (Rattus norvegicus [19]) is on record?
The Activity was “inactive”.
